The source of these data is ChEMBL document CHEMBL4392836, “Second-generation aryl isonitrile compounds targeting multidrug-resistant Staphylococcus aureus” (Bioorg Med Chem, 2019).

≈ marks a conversion by molar mass, not a printed value. Calls of active or inactive are those of the source. No cut-off for these calls is given here.

Data set [1] has as its system Staphylococcus aureus. Briefly: Antibacterial activity against methicillin-resistant Staphylococcus aureus NRS123 USA400 after 18 to 24 hrs by broth microdilution assay. The class given is functional. The method, boiled down: (§1)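 CLSI broth microdilution with modifications. Bacteria cultured in TSB and exposed to compounds or control antibiotics in triplicate. Plates incubated aerobically at 37 °C for 18–24 h. MIC is the lowest concentration preventing visible growth.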

The test system of data set [2] is Klebsiella pneumoniae. Put plainly: Antibacterial activity against Klebsiella pneumoniae ATCC BAA-1705 after 18 to 24 hrs in presence of colistin by broth microdilution assay. It is filed as functional. The method in brief:
(§2)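 To permeabilize the outer membrane, CLSI broth microdilution in TSB (triplicate) was run with subinhibitory colistin: ¼ × MIC for A. baumannii, E. cloacae and E. coli strains, and P. aeruginosa; ½ × MIC for K. pneumoniae. Plates incubated aerobically at 37 °C for 18–24 h. MIC taken as the lowest concentration with no visible growth.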

Data set [3] concerns Klebsiella pneumoniae. Briefly: Antibacterial activity against Klebsiella pneumoniae ATCC BAA-1705 after 18 to 24 hrs by broth microdilution assay. It is filed as functional. The method in brief: (§3)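 Broth microdilution MIC per CLSI guidelines with modifications. Bacteria grown in TSB and exposed to compounds or control antibiotics in triplicate. Plates incubated aerobically at 37 °C for 18–24 h. MIC taken as the lowest concentration with no visible growth.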

Data set [4] relates to Staphylococcus aureus. Put plainly: Antibacterial activity against methicillin-resistant Staphylococcus aureus NRS119 after 18 to 24 hrs by broth microdilution assay. It is filed as functional. The method in brief: as §1
In data set [5] the test system is Enterococcus faecium. Put plainly: Antibacterial activity against vancomycin-resistant Enterococcus faecium ATCC 700221 after 18 to 24 hrs by broth microdilution assay. It is filed as functional. The method, boiled down:
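Broth microdilution per CLSI with modifications. Cultured in BHI and exposed to compounds in triplicate. Incubated aerobically at 37 °C for 18–24 h. MIC read as the lowest concentration with no visible growth.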

Data set [6] deals with Escherichia coli. Put plainly: Antibacterial activity against Escherichia coli BW25113 after 18 to 24 hrs in presence of colistin by broth microdilution method. It is filed as functional. The method in brief: as §2
The subject of data set [7] is Staphylococcus aureus. Put plainly: Antibacterial activity against methicillin-resistant Staphylococcus aureus NRS385 USA500 after 18 to 24 hrs by broth microdilution assay. The class given is functional. The method, boiled down: as §1
Data set [8] has as its system Staphylococcus aureus. Put plainly: Antibacterial activity against vancomycin-resistant Staphylococcus aureus VRS11a after 18 to 24 hrs by broth microdilution assay. The class given is functional. The method, boiled down: as §1
Data set [9] can be described thus: Toxicity in wounded skin area of Balb/c mouse infected with methicillin-resistant Staphylococcus aureus USA300 at 2% administered topically twice daily for 5 consecutive days measured 4 times daily during compound dosing. The note with it: in vivo, topical_or_ocular. The method in brief:
(§4)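 Female Balb/c mice with intradermal MRSA USA300 abscesses were treated topically twice daily for 5 days with a 2% suspension in petroleum jelly, alongside a vehicle group. Mice were checked at least four times daily during infection and treatment for adverse reactions. Wounds were examined for inflammation and toxicity.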

The subject of data set [10] is Staphylococcus aureus. Put plainly: Antibacterial activity against vancomycin-resistant Staphylococcus aureus VRS10 after 18 to 24 hrs by broth microdilution assay. It is filed as functional. The method in brief: as §1
The nature of data set [11]: Cytotoxicity against human HaCaT cells assessed as cell viability at 128 uM measured after 24 hrs by MTS assay. The class given is cell-based. The note with it: read-out: Activity. The method in brief:
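HaCaT keratinocytes grown in DMEM with 10% FBS at 37 °C, 5% CO₂. Compounds tested at 16, 32, 64 and 128 µM in triplicate for 24 h; controls received matching DMSO. Viability expressed as percent of DMSO-treated cells (mean ± SD).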

The test system of data set [12] is Staphylococcus aureus. Briefly: Antibacterial activity against methicillin-sensitive Staphylococcus aureus NRS107 after 18 to 24 hrs by broth microdilution assay. The class given is functional. The method in brief:
as §1

Data set [13] concerns Enterobacter cloacae. Briefly: Antibacterial activity against Enterobacter cloacae BAA1134 after 18 to 24 hrs in presence of colistin by broth microdilution assay. The class given is functional. The method in brief:
as §2

In data set [14] the test system is Escherichia coli. Put plainly: Antibacterial activity against AcrAB-TolC deficient Escherichia coli […] after 18 to 24 hrs in presence of colistin by broth microdilution method. It is filed as functional. The method, boiled down:
as §2

Data set [15] deals with Streptococcus pneumoniae. Briefly: Antibacterial activity against penicillin-resistant Streptococcus pneumoniae ATCC 700677 after 18 to 24 hrs by broth microdilution assay. The class given is functional. The method, boiled down:
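CLSI broth microdilution with modifications. Bacteria exposed to compounds in triplicate and incubated at 37 °C with 5% CO₂ for 18–24 h. MIC is the lowest concentration preventing visible growth.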

In data set [16] the test system is Acinetobacter baumannii. Briefly: Antibacterial activity against Acinetobacter baumannii BAA1605 after 18 to 24 hrs by broth microdilution assay. It is filed as functional. The method, boiled down: as §3
Data set [17] has as its system Pseudomonas aeruginosa. Put plainly: Antibacterial activity against Pseudomonas aeruginosa ATCC 15442 after 18 to 24 hrs by broth microdilution assay. The class given is functional. The method in brief:
as §3

Data set [18] has as its system Mus musculus. Put plainly: Induction of inflammation in wounded skin area of Balb/c mouse infected with methicillin-resistant Staphylococcus aureus USA300 at 2% administered topically twice daily for 5 consecutive days measured 4 times daily during compound dosing. The following applies: in vivo, topical_or_ocular. The class given is organism-based. The method in brief: as §4

In data set [19] the test system is Staphylococcus epidermidis. Put plainly: Antibacterial activity against methicillin-resistant Staphylococcus epidermidis NRS101 after 18 to 24 hrs by broth microdilution assay. It is filed as functional. The method in brief: as §1
For data set [20], the system named is Staphylococcus aureus. Briefly: Antibacterial activity against methicillin-resistant Staphylococcus aureus USA300 NRS384 after 18 to 24 hrs by broth microdilution assay. It is filed as functional. The method, boiled down: as §1
The test system of data set [21] is Staphylococcus aureus. Put plainly: Bacteriostatic activity against methicillin-resistant Staphylococcus aureus USA400 NRS123 at 4 times MIC measured after 24 hrs by time-kill assay. It is filed as functional, organism-based.
Data set [22] has as its system Enterobacter cloacae. Briefly: Antibacterial activity against Enterobacter cloacae BAA1134 after 18 to 24 hrs by broth microdilution assay. It is filed as functional. The method, boiled down: as §3
Data set [23] has as its system Staphylococcus aureus. Put plainly: Antibacterial activity against methicillin-resistant Staphylococcus aureus USA300 infected in Balb/c mouse assessed as reduction in bacterial burden in wounded skin area at 2% administered topically twice daily for 5 consecutive days measured 12 hrs post last dose relative to control. It is filed as functional. Further details: scale not given: the % may be the effect or the level left. The method in brief: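 Eight-week-old female Balb/c mice (n = 5 per group) received an intradermal injection of 40 μL of 1.32 × 10⁹ CFU/mL MRSA USA300. From abscess formation (~48 h), a 2% suspension in petroleum jelly was applied topically twice daily for 5 days, with a vehicle-only group. Mice were euthanized 12 h after the last dose. Wounds were homogenized in PBS, serially diluted and plated on mannitol salt agar (≥16 h, 37 °C). CFU reduction was calculated against vehicle.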

Data set [24] concerns Escherichia coli. Put plainly: Antibacterial activity against AcrAB-TolC deficient Escherichia coli […] after 18 to 24 hrs in absence of colistin by broth microdilution method. The class given is functional. The method in brief: as §3
Data set [25] deals with Acinetobacter baumannii. Briefly: Antibacterial activity against Acinetobacter baumannii BAA1605 after 18 to 24 hrs in presence of colistin by broth microdilution assay. The class given is functional. The method in brief: as §2
Data set [26] has as its system Escherichia coli. Put plainly: Antibacterial activity against Escherichia coli BW25113 after 18 to 24 hrs in absence of colistin by broth microdilution method. It is filed as functional. The method, boiled down: as §3
The subject of data set [27] is Pseudomonas aeruginosa. Put plainly: Antibacterial activity against Pseudomonas aeruginosa ATCC 15442 after 18 to 24 hrs in presence of colistin by broth microdilution assay. It is filed as functional. The method in brief: as §2

As for `COc1cc(/C=C/c2ccc(C#N)cc2)cc(OC)c1`, the MIC in data set [1] stood at 64 µM (≈ 17 µg/mL).

`N#Cc1ccc(/C=C/c2ccc(C#N)cc2)cc1`: the minimal inhibitory concentration (MIC) in data set [2] was more than 64 µM; in data set [3], more than 64 µM; in data set [4] it was 1 µM (≈ 0.23 µg/mL); in data set [5], more than 64 µM; in data set [6], more than 64 µM; in data set [7], 8 µM (≈ 1.84 µg/mL). Moreover, the MIC in data set [8] is 8 µM (≈ 1.84 µg/mL); in data set [10] it was 8 µM (≈ 1.84 µg/mL); in data set [12], 4 µM (≈ 0.921 µg/mL); in data set [13], 4 µM; in data set [14] it was more than 64 µM; in [1], 8 µM (≈ 1.84 µg/mL). In addition, the MIC was 8 µM (≈ 1.84 µg/mL) in data set [15]; more than 64 µM in data set [16]; more than 64 µM in [17]; 1 µM (≈ 0.23 µg/mL) in data set [19]; 2 µM (≈ 0.461 µg/mL) in data set [20]; more than 64 µM in data set [22]. In addition, the MIC was more than 64 µM in data set [24], 16 µM in data set [25], more than 64 µM in data set [26] and more than 64 µM in data set [27]. Also, the Activity entry in data set [9] was “Non-Toxic”; in data set [18] it was “Non-Toxic”; in data set [23], 79.02%. The viability at 24 h, 128 µM in data set [11] was more than 90%. Also, in [21], the result was Active.

As for `N#Cc1ccc(/C=C/c2ccc(F)cc2)cc1`, the minimum inhibitory concentration (MIC) in [1] is 64 µM (≈ 14.3 µg/mL).

For `N#Cc1ccccc1/C=C/c1ccccc1`, the minimal inhibitory concentration (MIC) in [4] and in data set [20] was 4 µM (≈ 0.821 µg/mL) each time.

`CC/C(=C\c1ccccc1C#N)c1ccccc1` had a minimum inhibitory concentration (MIC) in data set [20] of 4 µM (≈ 0.933 µg/mL).

In data set [1], `N#Cc1ccc(/C=C/c2ccco2)cc1` yielded a minimum inhibitory concentration (MIC) of 32 µM (≈ 6.25 µg/mL).

For `N#Cc1ccc(/C=C/c2ccc3ccccc3n2)cc1`, the MIC in data set [4] is 4 µM (≈ 1.03 µg/mL); in data set [10], 32 µM (≈ 8.2 µg/mL); in [1], 8 µM (≈ 2.05 µg/mL); in data set [20] it was 4 µM (≈ 1.03 µg/mL).

The compound `N#Cc1ccc(/C=C/c2ccnc3ccccc23)cc1` yielded an MIC in data set [1] of more than 64 µM.

`N#Cc1ccc(CCc2ccc(C#N)cc2)cc1` had an MIC in data set [1] of more than 64 µM.

In the case of `N#Cc1ccc(CCc2cccnc2)cc1`, in [1], the MIC is more than 64 µM.

Compound `N#Cc1ccc(CCC2CCc3ccccc3N2)cc1` (configuration not stated) came in with an MIC in data set [1] of 16 µM (≈ 4.2 µg/mL).

As to `N#Cc1ccc(/C=C/c2ccc(Cl)c(Cl)c2)cc1`, the MIC in data set [1] is more than 64 µM.
